# High-throughput results from PubChem BioAssay.
# Hep lipid drop: modulators of hepatic lipid droplet formation; AML12 mouse hepatocytes, oleate lipid droplets, BODIPY imaging; inhibition, % at 6.5 µM; 0.4% of 240,000 active; AID 1656;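 active = lipid droplet intensity inhibited by at least 50%, with more than 500 cells counted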
#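 Assay system: AML12 mouse liver cells | Compound dosing: One dose, 6.5 µM compound | Read-out basis: Droplet intensity reduction, % inhibition | Measured by: Fluorescence imaging, 20x objective, two fields per well | Schedule: Overnight treatment with compound plus oleate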
# SR-BI DiI-HDL act: enhances SR-BI lipid uptake from DiI-HDL. CHO ldlA[mSR-BI] cells, DiI-HDL uptake fluorescence, 3 h; 100 = double the neutral-control signal. activation, % at 12.5 µM. 0.096% of 320,000 active. AID 504775;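 active = mean replicate activation of at least 60% and every replicate at or above 60%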
#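 Material – SR-BI-overexpressing, LDLR-lacking CHO cells · Medium – BSA-supplemented, HEPES-buffered Ham's F12, pH 7.4 · Doses – single concentration · Times – compound with DiI-HDL co-incubation, 3 h at 37 °C · Measured by – bottom-read fluorescence, 550/595 nm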
# AHR act: human AHR activation. P35869. AHR-responsive luciferase reporter cells, luminescence. activation, % at 5 µM. 2.5% of 320,000 active. AID 2796; in the data active = activation above about 47%
# Target sequence (P35869 whole entry, looked up): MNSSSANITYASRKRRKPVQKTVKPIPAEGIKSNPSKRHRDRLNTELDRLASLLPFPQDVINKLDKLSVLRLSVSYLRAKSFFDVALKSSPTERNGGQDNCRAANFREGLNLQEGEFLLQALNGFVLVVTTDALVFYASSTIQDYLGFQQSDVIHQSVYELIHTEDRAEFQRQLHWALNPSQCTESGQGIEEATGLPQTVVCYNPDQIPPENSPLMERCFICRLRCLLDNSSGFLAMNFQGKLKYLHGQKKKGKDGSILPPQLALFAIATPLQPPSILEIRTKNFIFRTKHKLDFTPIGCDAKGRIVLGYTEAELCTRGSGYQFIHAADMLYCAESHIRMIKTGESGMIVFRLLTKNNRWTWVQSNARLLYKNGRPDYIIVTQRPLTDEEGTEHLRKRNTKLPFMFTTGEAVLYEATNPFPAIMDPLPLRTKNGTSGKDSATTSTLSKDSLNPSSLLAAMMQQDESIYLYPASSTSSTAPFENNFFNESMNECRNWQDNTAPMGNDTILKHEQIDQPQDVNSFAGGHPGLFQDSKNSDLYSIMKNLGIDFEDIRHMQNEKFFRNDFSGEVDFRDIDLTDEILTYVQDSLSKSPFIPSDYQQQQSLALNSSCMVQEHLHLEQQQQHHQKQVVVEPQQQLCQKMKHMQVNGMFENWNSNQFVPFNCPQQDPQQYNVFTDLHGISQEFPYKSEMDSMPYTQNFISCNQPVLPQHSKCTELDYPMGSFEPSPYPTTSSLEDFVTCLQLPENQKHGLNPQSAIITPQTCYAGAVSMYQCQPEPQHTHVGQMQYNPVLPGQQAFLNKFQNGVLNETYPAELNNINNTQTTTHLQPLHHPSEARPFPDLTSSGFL
# SR-BI DiI inh: blocks mouse SR-BI lipid uptake from DiI-HDL; inhibition, % at 12.5 µM; ldlA[mSR-BI] CHO cells, DiI-HDL uptake fluorescence, 3 h; 0.96% of 320,000 active;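 active = mean replicate inhibition of at least 70% and a set share of replicates each scoring 70 or more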
# SMARCA2 act: activators of SMARCA2 function; 1% of 370,000 active; AID 652017; MG213 cells, MMTV-luciferase reporter, dexamethasone, overnight; activation, % at 9.1 µM; in the data active = activation above about 7.8%
# Yeast superoxide: yeast age-related superoxide inhibition as caloric restriction mimetic. S. cerevisiae aged cells, superoxide DHE fluorescence; hits give low values. 0.18% of 330,000 active. superoxide response (% of plate mean), % at 10 µM;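 active = superoxide response under a set limit, about three screen SD below normal, cut at about 65% in these data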;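 note: yeast aged for seven days with compound at 30 °C before DHE staining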
# Hits are given with their value; – = inactive; ? = inconclusive; · = not tested or not shown. Shown are actives, neighbours in structure and some others; about 4.3% of the full set was active somewhere.
SMILES,Hep lipid drop,SR-BI DiI-HDL act,AHR act,SR-BI DiI inh,SMARCA2 act,Yeast superoxide
Cc1ccc2nc(SCC(=O)c3ccc4c(c3)OCO4)[nH]c2c1,·,–,57,–,–,–
COC(=O)CSc1nnc(-c2ccc(NS(=O)(=O)c3ccc(C)c(C)c3)cc2)o1,·,·,·,·,–,·
[O-]/C(=C(\C(=S)Nc1ccccc1F)[n+]1ccccc1)c1ccc(-c2ccccc2)cc1,–,–,60,–,–,–
O=C(NC1CC1)C1=C[C@@H](c2ccccc2)C[C@@H](OCc2ccc(CO)cc2)O1,–,–,–,–,–,–
Cc1ccc(-c2sc(C(=O)NN)c(C)c2C#N)cc1,–,–,–,92,–,–
CCOc1ccccc1-c1nc(-c2cccc(Br)c2)no1,–,–,64,–,·,–
COc1cccc(-n2c(C)nnc2SCC(=O)Nc2ccccc2N2CCOCC2)c1,·,–,–,–,7.9,–
CCN1/C(=C/C=C/c2sc3ccccc3[n+]2CC)Sc2ccccc21,·,722.3,–,–,·,–
CC(=O)N/C(=N/c1nc(C)cc(C)n1)Nc1cc(C)cc(C)c1,·,–,58,–,–,–
Cc1ccc(CCNC(=O)C(C)n2nc(C)c3c(C)n(-c4ccccc4)nc3c2=O)cc1 (configuration not stated),–,–,–,–,–,–
COc1cccc(CN(C)[C@H]2C[C@H]3c4[nH]c5ccccc5c4CCN3C[C@H]2[C@H](C)O)c1OC,·,·,·,·,–,·
COc1c(Cl)c(=O)oc2ccc(Cl)cc12,·,·,·,·,–,·
Cc1cc2oc(=O)cc(CN3CCc4ccccc43)c2cc1Cl,·,–,50,–,–,–
Cn1cnnc1SCC(=O)c1c[nH]c2ccccc12,·,–,66.8,–,–,–
O=C(CC1CCCC1)N[C@H](C(=O)N1CCC[C@H]1C(=O)NC1CCCC1)c1ccccc1,·,·,·,·,–,·
CCCCn1c(Oc2ccc(C(=O)OC)cc2)nc2c1c(=O)n(C)c(=O)n2C,·,–,–,91.6,–,–
O=C1/C(=C\c2ccc(O)c(O)c2)SC(=S)N1Cc1ccccc1,–,–,·,83,–,–
O=C(CN1C(=O)NC2(CCOc3ccccc32)C1=O)c1ccc(Cl)cc1 (configuration not stated),·,–,–,–,–,–
C#CCNC(=O)C[C@H]1C[C@@]2(C(=O)OC)C(=C[C@H](C(C)(C)C)O[C@@H]2C)N(Cc2ccc3c(c2)OCO3)C1=O,·,·,·,·,–,·
Cc1ccccc1NC(=O)/C=C/c1ccc([N+](=O)[O-])s1,–,–,50,–,·,–
CCOc1cc(NC(=S)Nc2ccccc2OC)c(OCC)cc1NC(=O)c1ccccc1C,·,–,–,87.4,–,–
Cc1cc(C)nc(/N=C(\N)Nc2cccc([N+](=O)[O-])c2)n1,–,–,52,–,–,–
COc1ccc(CC(=O)N2CCN(C(=O)c3ccc4nc(C)n(C5CCCC5)c4c3)CC2)cc1,·,·,·,·,–,·
O=C(COc1ccc(C(=O)c2ccccc2)cc1)NC1CCCCC1,–,69,–,–,–,–
C=CCn1c(O)c(N=NC(=O)OC(C)(C)C)c2ccccc21,–,–,–,–,–,–
SMILES,Hep lipid drop,SR-BI DiI-HDL act,AHR act,SR-BI DiI inh,SMARCA2 act,Yeast superoxide
CC(=O)c1c(C)nc(-c2ccccc2)nc1NC(=O)C(C)C,·,–,–,–,–,–
O=C(/C=C\c1ccccc1OC(=O)c1ccccc1F)c1cc2ccccc2o1,–,–,59.0,–,–,–
COc1ccccc1-c1nnc(-c2ccc(N3CCOCC3)cc2)o1,–,–,–,–,–,–
O=[N+]([O-])c1cccc(-c2nc(-c3ccccc3)c(-c3cccs3)[nH]2)c1,·,·,–,·,–,–
COC(=O)CC(=O)CC(NS(=O)(=O)c1ccc(C)cc1)c1ccccc1 (configuration not stated),·,·,·,·,–,·
O=[N+]([O-])c1ccc(O)c(N=Cc2sc3ccccc3c2O)c1,–,–,–,124,–,–
CN(C)c1ccc(C(O)Cc2nc3ccccc3n2C)cc1 (configuration not stated),–,–,60.1,–,–,–
COc1ccc(C(=O)N/N=C\c2ccc(OC)c(COc3ccccc3Br)c2)c(OC)c1,–,–,48.5,–,–,–
COc1ccccc1/C=N/NC(=O)CNC(=O)c1ccc(S(=O)(=O)N2CCCC2)cc1,–,–,–,–,–,–
Cc1ccc(-c2nc(N/N=C/c3cccnc3)c3ccccc3n2)cc1,–,–,62,–,–,–
CS(=O)(=O)N(CC(O)Cn1c2ccccc2c2ccccc21)c1ccccc1 (configuration not stated),·,–,–,–,–,–
C(#CC1=CCCCC1)CNCc1ccccc1,·,·,·,·,–,·
COc1ccc(OC)c(NC(=O)c2ccc(-c3cccs3)cc2)c1,–,–,75.8,?,–,–
O=C(O)c1cc(-c2ccc(/C=N/Nc3ccc(Cl)cc3)o2)ccc1Cl,·,–,71,–,–,–
Cc1nc(C)c(-c2csc(Nc3cccnc3)n2)s1,–,–,94,–,–,–
COc1ccc(O)c(C(=O)CC(=O)c2cccnc2)c1,·,–,·,–,13,·
COc1ccc(NC(=O)NCCCN2CCc3ccccc3C2)cc1,–,–,–,–,–,–
CCCCn1c(=N)n(CC(=O)c2ccc(Br)s2)c2ccccc21,–,·,52.2,·,–,–
N/C(=N\OC(=O)c1ccc(Cl)cc1Cl)c1cccnc1,–,–,–,–,–,–
Cc1ccc(C)c(NC(=O)CCc2c(C)nn(-c3ccc(N4CCCCC4)nn3)c2C)c1,–,–,–,83.0,–,–
CC(C)OC(=O)CSc1nnc2c3ccccc3n(C)c2n1,–,–,–,–,–,–
O=C(Nc1ccc(Cl)cc1)c1cc(S(=O)(=O)Nc2ccccn2)ccc1Cl,–,·,–,·,–,–
O=C(N/N=C/c1c[nH]c2ccccc12)c1cccc(Cl)c1,–,·,52,·,–,–
c1ccc2c(c1)nc(Nc1ccc3c(c1)OCO3)c1nnnn12,–,–,120.0,–,–,–
C#CCN(Cc1ccco1)C(=O)c1nnc2c3cc(OC)ccc3n(S(=O)(=O)c3ccc(OC)cc3)c2n1,·,·,·,·,–,·
COc1ccc(OCC(=O)NC(=S)Nc2ccc3c4c(cccc24)CC3)cc1,–,–,–,–,–,–
CCCSc1ccc([C@H]2N[C@@](CC(C)C)(C(=O)OC)[C@H]3C(=O)N(C)C(=O)[C@@H]23)cc1,·,–,–,74.1,–,–
O=C(Nc1c(-c2ccc(F)cc2)nc2ncccn12)C1CC1,·,·,·,·,–,·
